Source: ChEMBL document CHEMBL5058577, “EUbOPEN Chemogenomics Library 2 (Multiplex)” (2022)

Tested on: HEK-293T
Assay: Multiplex assay against HEK293T
Type: toxicity, cell-based
Settings: human
In short: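 Cells stained live at seeding with Hoechst33342, BioTracker Green Microtubule Cytoskeleton Dye, MitoTracker Red and Annexin V Alexa Fluor 680 were imaged on a CQ1 microscope at 37°C and 5% CO2 after compound addition. Their classification by CellPathfinder machine-learning gating ran from Hoechst high-intensity objects versus normal cells, to healthy, pyknosed or fragmented nuclei among normal cells, to mitotic or apoptotic among pyknosed cells. Tubulin, mitochondrial-mass and membrane-permeability phenotypes are per cents of healthy-nucleus cells.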

[1] = 12 h, 1 µM, compound concentration 1 uM, replicate 1
[2] = 12 h, 1 µM, compound concentration 1 uM, replicate 2
[3] = 12 h, 10 µM, compound concentration 10 uM, replicate 1
[4] = 12 h, 10 µM, compound concentration 10 uM, replicate 2
[5] = 24 h, 1 µM, compound concentration 1 uM, replicate 1
[6] = 24 h, 1 µM, compound concentration 1 uM, replicate 2
[7] = 24 h, 10 µM, compound concentration 10 uM, replicate 1
[8] = 24 h, 10 µM, compound concentration 10 uM, replicate 2
[9] = 48 h, 1 µM, compound concentration 1 uM, replicate 1
[10] = 48 h, 1 µM, compound concentration 1 uM, replicate 2
[11] = 48 h, 10 µM, compound concentration 10 uM, replicate 1
[12] = 48 h, 10 µM, compound concentration 10 uM, replicate 2

## Nc1nc(-c2ccco2)c2cnn(Cc3ccccc3F)c2n1
[1]
  Population Apoptotic (%): 37%
  Population Fragmented Nuclei (%): 6%
  Population Healthy Nuclei (%): 76%
  Population Hoechst High Intensity Objects (%): 9%
  Population Membrane Permeable-Phenotype (%): 0%
  Population Mitochondria Different-Phenotype (%): 58%
  Population Mitotic Cells (%): 62%
  Population Normal (%): 90%
  Population Pyknosed Nuclei (%): 16%
  Population Tubulin-Different-Phenotype (%): 41%
  Total Cell Count: 300
[2]
  Population Apoptotic (%): 36%
  Population Fragmented Nuclei (%): 5%
  Population Healthy Nuclei (%): 81%
  Population Hoechst High Intensity Objects (%): 11%
  Population Mitochondria Different-Phenotype (%): 64%
  Population Mitotic Cells (%): 63%
  Population Normal (%): 88%
  Population Pyknosed Nuclei (%): 13%
  Population Tubulin-Different-Phenotype (%): 23%
  Total Cell Count: 404
[3]
  Population Apoptotic (%): 33%
  Population Fragmented Nuclei (%): 7%
  Population Healthy Nuclei (%): 73%
  Population Hoechst High Intensity Objects (%): 8%
  Population Membrane Permeable-Phenotype (%): 0%
  Population Mitochondria Different-Phenotype (%): 61%
  Population Mitotic Cells (%): 66%
  Population Normal (%): 91%
  Population Pyknosed Nuclei (%): 19%
  Population Tubulin-Different-Phenotype (%): 43%
  Total Cell Count: 306
[4]
  Population Apoptotic (%): 40%
  Population Fragmented Nuclei (%): 6%
  Population Healthy Nuclei (%): 76%
  Population Hoechst High Intensity Objects (%): 12%
  Population Mitochondria Different-Phenotype (%): 68%
  Population Mitotic Cells (%): 60%
  Population Normal (%): 87%
  Population Pyknosed Nuclei (%): 17%
  Population Tubulin-Different-Phenotype (%): 26%
  Total Cell Count: 265
[5]
  Population Apoptotic (%): 30%
  Population Fragmented Nuclei (%): 7%
  Population Healthy Nuclei (%): 77%
  Population Hoechst High Intensity Objects (%): 7%
  Population Membrane Permeable-Phenotype (%): 0%
  Population Mitochondria Different-Phenotype (%): 36%
  Population Mitotic Cells (%): 69%
  Population Normal (%): 92%
  Population Pyknosed Nuclei (%): 15%
  Population Tubulin-Different-Phenotype (%): 26%
  Total Cell Count: 396
[6]
  Population Apoptotic (%): 28%
  Population Fragmented Nuclei (%): 9%
  Population Healthy Nuclei (%): 81%
  Population Hoechst High Intensity Objects (%): 5%
  Population Mitochondria Different-Phenotype (%): 46%
  Population Mitotic Cells (%): 71%
  Population Normal (%): 94%
  Population Pyknosed Nuclei (%): 9%
  Population Tubulin-Different-Phenotype (%): 17%
  Total Cell Count: 514
[7]
  Population Apoptotic (%): 38%
  Population Fragmented Nuclei (%): 11%
  Population Healthy Nuclei (%): 67%
  Population Hoechst High Intensity Objects (%): 6%
  Population Membrane Permeable-Phenotype (%): 2%
  Population Mitochondria Different-Phenotype (%): 52%
  Population Mitotic Cells (%): 61%
  Population Normal (%): 93%
  Population Pyknosed Nuclei (%): 21%
  Population Tubulin-Different-Phenotype (%): 31%
  Total Cell Count: 334
[8]
  Population Apoptotic (%): 35%
  Population Hoechst High Intensity Objects (%): 10%
  Population Membrane Permeable-Phenotype (%): 0%
  Population Mitochondria Different-Phenotype (%): 59%
  Population Mitotic Cells (%): 64%
  Population Normal (%): 89%
  Population Tubulin-Different-Phenotype (%): 23%
  Total Cell Count: 328
[9]
  Population Apoptotic (%): 32%
  Population Fragmented Nuclei (%): 12%
  Population Healthy Nuclei (%): 75%
  Population Hoechst High Intensity Objects (%): 3%
  Population Membrane Permeable-Phenotype (%): 1%
  Population Mitochondria Different-Phenotype (%): 31%
  Population Mitotic Cells (%): 67%
  Population Normal (%): 96%
  Population Pyknosed Nuclei (%): 12%
  Population Tubulin-Different-Phenotype (%): 18%
  Total Cell Count: 641
[10]
  Population Apoptotic (%): 28%
  Population Fragmented Nuclei (%): 14%
  Population Healthy Nuclei (%): 78%
  Population Hoechst High Intensity Objects (%): 4%
  Population Mitochondria Different-Phenotype (%): 21%
  Population Mitotic Cells (%): 71%
  Population Normal (%): 95%
  Population Pyknosed Nuclei (%): 7%
  Population Tubulin-Different-Phenotype (%): 14%
  Total Cell Count: 769
[11]
  Population Apoptotic (%): 36%
  Population Fragmented Nuclei (%): 16%
  Population Healthy Nuclei (%): 73%
  Population Hoechst High Intensity Objects (%): 7%
  Population Membrane Permeable-Phenotype (%): 0%
  Population Mitochondria Different-Phenotype (%): 42%
  Population Mitotic Cells (%): 63%
  Population Normal (%): 92%
  Population Pyknosed Nuclei (%): 9%
  Population Tubulin-Different-Phenotype (%): 19%
  Total Cell Count: 412
[12]
  Population Apoptotic (%): 28%
  Population Fragmented Nuclei (%): 13%
  Population Healthy Nuclei (%): 74%
  Population Mitochondria Different-Phenotype (%): 43%
  Population Mitotic Cells (%): 71%
  Population Pyknosed Nuclei (%): 12%
  Population Tubulin-Different-Phenotype (%): 15%
  Total Cell Count: 398
